From PubChem BioAssay AID463146 (The Scripps Research Institute Molecular Screening Center, 2010)

Biological target: Protein phosphatase methylesterase 1 (Homo sapiens) (UniProt Q9Y570)
Test: lysate PME-1 activity-based profiling inhibitors – cell lysate, gel ABPP, fluorescence, HeLa, MDA-MB-231, late-stage follow-up (AID 463146)
Conditions: HeLa/MDA-MB-231 lysate, FP-Rh gel ABPP fluorescence, at 10 µM (top of the series)
Method in brief: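 Assay system: PME-1 in HeLa or MDA-MB-231 lysate; amount: soluble proteome at 1 mg/mL total protein; technique: in-gel fluorescence after SDS-PAGE; buffer or medium: DPBS as proteome buffer; controls: DMSO high control, gel background low control; read-out: % inhibition from PME-1 band intensity; times: 30 min compound at 25 °C, 20 min probe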

Chain of Protein phosphatase methylesterase 1 (Homo sapiens) (Q9Y570 whole entry, looked up): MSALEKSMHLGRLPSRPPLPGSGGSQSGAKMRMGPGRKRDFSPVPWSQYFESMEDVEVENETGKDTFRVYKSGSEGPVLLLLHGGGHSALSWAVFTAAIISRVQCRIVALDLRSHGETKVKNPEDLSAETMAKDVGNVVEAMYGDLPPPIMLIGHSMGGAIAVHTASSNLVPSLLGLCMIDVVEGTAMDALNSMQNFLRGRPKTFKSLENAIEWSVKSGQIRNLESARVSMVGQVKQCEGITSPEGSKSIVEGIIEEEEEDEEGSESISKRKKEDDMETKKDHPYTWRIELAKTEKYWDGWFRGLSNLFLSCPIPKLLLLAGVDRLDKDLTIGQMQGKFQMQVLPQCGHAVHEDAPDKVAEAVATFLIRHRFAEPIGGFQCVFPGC

SMILES | inhibition (HeLa Lysate) [%] | inhibition (MDA-MB-231 Lysate) [%]
COC(=O)N1C(=O)[C@](c2ccccc2)(C2CCCC2)N1C(=O)OC | 100 | 100
COC(=O)N1C(=O)[C@@](c2ccccc2)(C2CCCC2)N1C(=O)OC | 100 | 
COC(=O)N1C(=O)[C@@](c2ccccc2)(C2CCCCC2)N1C(=O)OC | 100 | 
COC(=O)N1C(=O)[C@](c2ccccc2)(C2CCCCC2)N1C(=O)OC | 100 | 100
